The values below come from ChEMBL document CHEMBL4028857, “Anchimerically Activated ProTides as Inhibitors of Cap-Dependent Translation and Inducers of Chemosensitization in Mantle Cell Lymphoma” (J Med Chem, 2017).

Calls of active or inactive are those of the source.

For series [1], the system named is Mino. Briefly: Antiproliferative activity against human Mino cells at 100 uM preincubated for 48 hrs followed by thymidine addition measure after 16 hrs by Thymidine incorporation assay. Type of series: functional, cell-based. The method, boiled down:
(§1)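 MCL lines treated 48 h with compound re-added daily, alone or with co-drug (ibrutinib 25 µM where used), then thymidine added for a further 16 h; proliferation read as thymidine incorporation.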
For orientation: Incorporation of labelled thymidine or its analogues reports DNA synthesis.

Series [2] addresses T1, Adenosine 5'-monophosphoramidase HINT1 (Homo sapiens, UniProt P49773). Put plainly: Prodrug activation in human Z138 cells assessed as Hint1 mediated 2-amino-7-(2-(4-chlorophenoxy)ethyl)-9-((2R,3R,4S,5R)-3,4-dihydroxy-5-(phosphonooxymethyl)tetrahydrofuran-2-yl)-6-oxo-6,9-dihydro-1H-purin-7-ium formation per 5 million cells at 150 uM after 12 hrs by LC-MS/MS analysis. Type of series: cell-based. Put shortly:
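Mantle cell lymphoma cells (five million) grown in RPMI with 10% FBS, penicillin/streptomycin and L-glutamine at 37 °C, 5% CO2, then exposed to 150 µM compound for 12 h at 37 °C. Washed with ice-cold PBS, pellet extracted in MeOH/NH4OAc (60:40) with 80 fmol internal standards, three liquid-N2 freeze–thaw cycles, filtered, dried, redissolved in 20 mM HEPES pH 7.2. Analysed by LC-MS/MS against a standard curve.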

The target in series [3] is T1, Adenosine 5'-monophosphoramidase HINT1. Put plainly: Prodrug activation in human GRANTA-519 cells assessed as Hint1 mediated 2-amino-7-(2-(4-chlorophenoxy)ethyl)-9-((2R,3R,4S,5R)-3,4-dihydroxy-5-(phosphonooxymethyl)tetrahydrofuran-2-yl)-6-oxo-6,9-dihydro-1H-purin-7-ium formation per 5 million cells at 150 uM after 12 hrs by LC-MS/MS analysis. Type of series: cell-based. The method, boiled down:
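Five million MCL cells in RPMI/10% FBS with penicillin, streptomycin and L-glutamine were exposed to compound (150 µM) for 12 h at 37 °C. Cells were washed in cold PBS, extracted in MeOH/NH4OAc (60:40) with 80 fmol internal standards, freeze-thawed three times, then filtered and dried. Residue was taken up in HEPES for LC-MS/MS, quantified against an internal-standard curve.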

Series [4] has as its target Eukaryotic translation initiation factor 4E (Homo sapiens) (UniProt P06730). Briefly: Inhibition of eIF4E in human Z138 cells assessed as disruption of interaction between protein and mRNA 5'-cap at 10 to 100 uM by m7GTP pull-down assay. Type of series: cell-based. The method, boiled down:
(§2)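 Eight to ten million treated MCL cells washed in cold PBS, lysed in cap binding buffer, and eIF4E binding captured on m7GTP-Sepharose beads (pull-down).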

The target is the same in series [5]. Put plainly: Inhibition of eIF4E in human GRANTA-519 cells assessed as disruption of interaction between protein and mRNA 5'-cap at 10 to 100 uM by m7GTP pull-down assay. Type of series: cell-based. The method, boiled down: as §2
Series [6] in a line: Antiproliferative activity against human Mino cells at 200 uM preincubated for 48 hrs followed by thymidine addition measure after 16 hrs by Thymidine incorporation assay. Type of series: functional. The method, boiled down: as §1
Series [7] concerns Granta-519. Put plainly: Antiproliferative activity against human GRANTA-519 cells at 200 uM preincubated for 48 hrs followed by thymidine addition measure after 16 hrs by Thymidine incorporation assay. Type of series: functional. The method, boiled down: as §1
Series [8] addresses Eukaryotic translation initiation factor 4E (Homo sapiens) (UniProt P06730). Briefly: Inhibition of eIF4E in human GRANTA-519 cells assessed as down regulation of c-Myc protein expression after 48 hrs by Western blot method. Type of series: cell-based. The method, boiled down:
(§3)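 MCL lines treated 48 h with compound; protein quantified and Western blotted with eIF4E, eIF4G, actin, c-Myc and Bcl-2 antibodies.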
On the technique in general: Immunoblotting shows a protein as a band on a membrane.

Series [9] shares this target. Put plainly: Inhibition of eIF4E in human Mino cells assessed as down regulation of c-Myc protein expression after 48 hrs by Western blot method. Type of series: cell-based. The method, boiled down: as §3
Series [10] shares this target. Briefly: Inhibition of eIF4E in human Mino cells assessed as potentiation of dexamethasone induced antiproliferation at 100 uM preincubated for 48 hrs followed by thymidine addition measure after 16 hrs by Thymidine incorporation assay. Type of series: cell-based. The method, boiled down: as §1
Series [11] shares this target. Briefly: Inhibition of eIF4E in human Mino cells assessed as down regulation of c-Myc protein expression at 100 uM after 48 hrs by Western blot analysis. Type of series: cell-based. The method, boiled down: as §3
Series [12] has the same target. Put plainly: Inhibition of eIF4E in human Mino cells assessed as down regulation of c-Myc protein expression at 100 uM after 48 hrs in presence of ibrutinib by Western blot analysis. Type of series: cell-based. The method, boiled down: as §3
Series [13] is described as follows: AUC (0 to 8 hrs) in Sprague-Dawley rat plasma at 25 mg/kg, po by LC-MS/MS analysis. Type of series: ADME, organism-based. On the set-up: time < 8 hr, dose 25 mg/kg, route oral. Put shortly:
(§4)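 Female Sprague-Dawley rats (250-274 g, n=3, catheterized femoral/jugular veins) dosed once p.o. by gavage (25 mg/kg) then, after a 3-day washout, i.v. (2.5 mg/kg). Formulation: 10 mg/mL in 0.5% aqueous CMC with 5% DMSO. Serial blood draws to 480 min into K2EDTA; plasma protein-precipitated with acetonitrile plus internal standards; LC-MS/MS (positive MRM); non-compartmental PK; %F from dose-normalized AUC per rat.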

Series [14] is described as follows: AUC (0 to 8 hrs) in Sprague-Dawley rat plasma at 2.5 mg/kg, iv by LC-MS/MS analysis. Type of series: ADME, organism-based. On the set-up: time < 8 hr, dose 2.5 mg/kg, route intravenous. The method, boiled down:
as §4

Series [15] is described as follows: Volume of distribution in Sprague-Dawley rat at 2.5 mg/kg, iv by LC-MS/MS analysis. As to conditions: in vivo. Type of series: ADME, organism-based. The method, boiled down:
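Female Sprague-Dawley rats (n=3, 250-274 g) with catheters; compound in 0.5% aqueous CMC with 5% DMSO given as a single i.v. injection, 2.5 mg/kg. Blood drawn at 0–480 min into K2EDTA tubes. Plasma precipitated with acetonitrile containing internal standards, then LC-MS/MS in positive MRM mode. Parameters from non-compartmental analysis.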

Series [16] relates to Rattus norvegicus. Briefly: Clearance in Sprague-Dawley rat at 2.5 mg/kg, iv by LC-MS/MS analysis. Type of series: ADME, organism-based. As to conditions: in vivo. The method, boiled down:
as §4

The nature of series [17]: Half life in Sprague-Dawley rat at 2.5 mg/kg, iv by LC-MS/MS analysis. Type of series: ADME, organism-based. The settings on record: in vivo. The method, boiled down:
as §4

Series [18] can be described thus: Oral bioavailability in Sprague-Dawley rat at 25 mg/kg by LC-MS/MS analysis. Type of series: ADME, organism-based. As to conditions: in vivo. Put shortly:
as §4

Series [19] concerns Rattus norvegicus. Put plainly: AUC (0 to 8 hrs) in Sprague-Dawley rat plasma assessed as 9-((2R,3R,4S,5R)-5-(((((2-(1H-Indol-3-yl)ethyl)amino)-(hydroxy)phosphoryl)oxy)methyl)-3,4-dihydroxytetrahydrofuran-2-yl)-2-amino-7-(2-(4-chlorophenoxy)ethyl)-6-oxo-6,9-dihydro-1H-purin-7-ium at 2.5 mg/kg, iv by LC-MS/MS analysis. Type of series: ADME, organism-based. On the set-up: time < 8 hr, dose 2.5 mg/kg, route intravenous. The settings on record: in vivo. The method, boiled down:
as §4

In series [20] the test system is Z-138. Briefly: Antiproliferative activity against human Z138 cells at 200 uM preincubated for 48 hrs followed by thymidine addition measure after 16 hrs by Thymidine incorporation assay. Type of series: functional. The method, boiled down: as §1
A short description of series [21]: Cytotoxicity against human Mino cells assessed as reduction in cell survival at 100 uM after 48 hrs in presence of dexamethasone by Annexin V/propidium iodide based flow cytometric analysis. Put shortly:
(§5)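 MCL lines treated 48 h with compound re-added daily (alone or with co-drug; ibrutinib 25 µM), then survival assessed by Annexin V/PI flow cytometry.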

A short description of series [22]: Cytotoxicity against human Mino cells assessed as reduction in cell survival at 100 uM after 48 hrs in presence of ibrutinib by Annexin V/propidium iodide based flow cytometric analysis. The method, boiled down:
as §5
In general terms: Flow cytometry measures light scatter and fluorescence of single cells or particles in a stream.

In series [23] the test system is Plasma. Briefly: Prodrug activation in Sprague-Dawley rat assessed as Hint1 mediated 2-amino-7-(2-(4-chlorophenoxy)ethyl)-9-((2R,3R,4S,5R)-3,4-dihydroxy-5-(phosphonooxymethyl)tetrahydrofuran-2-yl)-6-oxo-6,9-dihydro-1H-purin-7-ium formation in plasma at 2.5 mg/kg, iv or 25 mg/kg, po by LC-MS/MS analysis. Type of series: organism-based. The settings on record: in vivo. Put shortly: as §4

Chain of Eukaryotic translation initiation factor 4E (Homo sapiens) (P06730 whole entry): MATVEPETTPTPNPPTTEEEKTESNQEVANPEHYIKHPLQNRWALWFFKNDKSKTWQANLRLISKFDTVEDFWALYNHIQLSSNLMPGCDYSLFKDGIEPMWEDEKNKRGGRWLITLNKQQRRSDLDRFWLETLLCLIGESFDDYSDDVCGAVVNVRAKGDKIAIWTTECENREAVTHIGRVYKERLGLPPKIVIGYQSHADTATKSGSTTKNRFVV
T1 sequence (P49773 whole entry): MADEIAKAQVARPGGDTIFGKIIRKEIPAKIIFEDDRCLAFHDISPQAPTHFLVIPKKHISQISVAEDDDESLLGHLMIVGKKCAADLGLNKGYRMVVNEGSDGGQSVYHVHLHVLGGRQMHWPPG

One may read the AUC(0-t) as the area under the concentration-time curve up to a stated or last time point. A high value points to more exposure. The term Vd denotes a proportionality between amount in the body and measured concentration, not a real space. Higher therefore signals extensive tissue distribution. A word on the half-life: it is the time needed for the level to fall by half in the phase considered. A high value points to slow loss. For orientation: bioavailability means the share of a dose that reaches the circulation, judged against a reference dose that is usually intravenous. In general, AUC refers to concentration integrated over time. Turning to `CSCCOP(=O)(NCCc1c[nH]c2ccccc12)OC[C@H]1O[C@@H](n2c[n+](CCOc3ccc(Cl)cc3)c3c(=O)[nH]c(N)nc32)[C@H](O)[C@@H]1O` (stereo partly drawn), the result in series [1] was Active. The Drug metabolism in [2] is 272 pmol; in series [3] it was 10.3 pmol; in series [23], “Metabolite_Notdetected”. Also, the inhibition entry in [4], in series [5], in series [10], in series [11] and in series [12] was “Active” in each case. Besides, the Activity in series [6] is given as 100%; in [7], 100%; in series [20] it was 100%; in series [21] it was “Toxic”; in series [22], “Toxic”. Also, the inhibition entry in series [8] and in series [9] was “Dose-dependent effect” throughout. Moreover, the AUC(0-t) at 8 h in series [13] was 28.3 ng·h/mL; in [14] it was 23.3 ng·h/mL. This compound also returned a Vd in series [15] of 205 L/kg. For the same compound, the CL in series [16] was determined as 1800 mL/min/kg. In series [17], this compound had a half-life of 1.32 h. Also, in series [18], the bioavailability amounted to 23%. For the same compound, the AUC in [19] stood at 0.5 µg·min/mL.
